Consider one compound from ChEMBL document CHEMBL4017487, “Design and Synthesis of γ- and δ-Lactam M1 Positive Allosteric Modulators (PAMs): Convulsion and Cholinergic Toxicity of an M1-Selective PAM with Weak Agonist Activity” (J Med Chem, 2017).

pIC50: −log10 of the molar value.

The test system of data set [1] is Plasma. In words: Unbound plasma concentration in scopolamine-induced memory impairment Wistar rat model at 0.32 mg/kg, sc measured after 1.25 hrs by LC-MS/MS analysis. Type of data set: ADME, organism-based. The following applies: in vivo. A digest of the protocol:
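Rats from a satellite group of the scopolamine (0.32 mg/kg) Morris water maze study, N = 2/dose. Dosed sc as a solution in 20% hydroxypropyl β-cyclodextrin. Compound concentrations measured in plasma only at T = 1.25 h.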

Data set [2] deals with T1, Muscarinic acetylcholine receptor M1 (Homo sapiens, UniProt P11229).
T1 sequence (P11229 whole entry): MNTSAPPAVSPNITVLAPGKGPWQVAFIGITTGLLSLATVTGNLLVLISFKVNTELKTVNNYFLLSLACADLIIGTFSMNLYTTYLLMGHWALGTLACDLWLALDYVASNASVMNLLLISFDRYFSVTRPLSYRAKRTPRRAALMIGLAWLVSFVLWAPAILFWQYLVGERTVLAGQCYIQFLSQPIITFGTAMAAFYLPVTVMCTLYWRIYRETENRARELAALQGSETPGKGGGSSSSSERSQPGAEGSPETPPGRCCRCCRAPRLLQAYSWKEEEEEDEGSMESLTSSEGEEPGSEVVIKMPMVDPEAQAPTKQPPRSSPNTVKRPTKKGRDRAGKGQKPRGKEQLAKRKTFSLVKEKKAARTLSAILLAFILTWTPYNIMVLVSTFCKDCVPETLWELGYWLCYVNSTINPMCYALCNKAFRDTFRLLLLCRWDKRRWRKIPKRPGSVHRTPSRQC
In words: Activity at human muscarinic acetylcholine receptor M1 expressed in CHO cells assessed as increase in acetylcholine-induced beta-arrestin recruitment. Type of data set: cell-based. (Activated receptors often draw arrestin, which recruitment assays turn into a signal.)

For data set [3], the target named is Dual 3',5'-cyclic-AMP and -GMP phosphodiesterase 11A (Homo sapiens, UniProt Q9HCR9). In words: Inhibition of PDE11A4 (unknown origin).
In data set [4] the test system is Canis familiaris. In words: Cholinergic toxicity in dog assessed as emesis at 5 mg/kg, po administered as single dose using spray dried dispersion formulation after 1 to 4 hrs. Type of data set: organism-based, Canis lupus familiaris. The conditions noted are these: in vivo. The method, boiled down:
(§1)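 Dog single oral dose escalation: 1/sex at 5 mg/kg for each formulation; 1 female at 15 mg/kg. Spray-dried dispersion: 23% drug loading with 0.5% methylcellulose and 100 mM citrate buffer. Clinical signs timed in approximate hours postdose; unbound plasma Cmax.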

Data set [5] in a line: Intrinsic clearance in human liver microsomes. Type of data set: ADME, microsome. The conditions noted are these: read-out: CLH. For orientation: Liver microsomes are a subcellular fraction often used to study metabolism.
The subject of another data set is Brain. In words: Unbound brain concentration in amphetamine-induced hyperlocomotion C57BL/6 mouse at 0.3 mg/kg, sc measured after 1 hr by LC-MS/MS analysis. The following applies: in vivo. Type of data set: ADME, organism-based. A digest of the protocol: (§2)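 Satellite group of C57BL/6 mice from the amphetamine-stimulated locomotor study, N = 2/dose at 0.32, 1 and 3.2 mg/kg. Dosed sc as a solution in 10/90 Cremophor/water. Unbound plasma and brain concentrations measured at T = 1 h.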

The next data set has as its system Mus musculus. In words: In vivo agonist activity at muscarinic acetylcholine receptor M1 in C57BL/6 mouse assessed as unbound brain concentration required to show 2 fold increase in IP1 accumulation in striatum at 1 to 10 mg/kg, sc measured after 2 hrs. Type of data set: organism-based. The method, boiled down: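 Cb,u giving a 2-fold rise in striatal IP1 in C57BL/6 mice, estimated by interpolation of individual-mouse IP1 versus free brain exposure data.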

Data set [6] can be described thus: Ratio of unbound Cmax in dog brain assessed as convulsions at 15 mg/kg, po administered as single dose to unbound brain concentration for agonist activity at muscarinic acetylcholine receptor M1 in C57BL/6 mouse assessed as required to show 2 fold increase in IP1 accumulation in striatum at 1 to 10 mg/kg, sc. Type of data set: organism-based.
The subject of data set [7] is Canis familiaris. In words: Cholinergic toxicity in dog assessed as ataxia at 5 mg/kg, po administered as single dose using spray dried dispersion formulation after 2 hrs. Type of data set: organism-based, Canis lupus familiaris. The conditions noted are these: in vivo. A digest of the protocol:
as §1

Data set [8] can be described thus: Ratio of AUC in dog brain to plasma at 0.5 mg/kg, po or 0.1 mg/kg, iv administered as single bolus dose. Type of data set: ADME, organism-based, Canis lupus familiaris. The following applies: read-out: Ratio AUC. A digest of the protocol: (§3)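 Brain/plasma ratio computed from AUC of total drug in brain and total drug in plasma.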
Another data set has as its system Rattus norvegicus. In words: Unbound Cmax in rat plasma at 15 mg/kg, po administered as single dose. Type of data set: ADME, organism-based. The following applies: in vivo.
Data set [9] deals with T1, Muscarinic acetylcholine receptor M1. In words: Ratio of positive allosteric modulation of human muscarinic acetylcholine receptor M1 expressed in CHO cells assessed as increase in acetylcholine-induced calcium mobilization by measuring functional co-operativity with acetylcholine to Kb human muscarinic acetylcholine receptor M1 expressed in CHO cells assessed as increase in calcium mobilization. Type of data set: ADME, cell-based. A general note: A change in cytosolic calcium serves as a functional read-out for many receptors and channels.

Data set [10] concerns Plasma. In words: Unbound plasma concentration in amphetamine-induced hyperlocomotion C57BL/6 mouse at 3.2 mg/kg, sc measured after 1 hr by LC-MS/MS analysis. Type of data set: ADME, organism-based. The conditions noted are these: in vivo. A digest of the protocol: as §2
The nature of data set [11]: Ratio of AUC in rat brain to plasma at 2 mg/kg, po or 0.5 mg/kg, iv administered as single bolus dose. Type of data set: ADME, organism-based. The following applies: read-out: Ratio AUC. The method, boiled down:
as §3

Data set [12] deals with T2, Muscarinic acetylcholine receptor M5 (Homo sapiens, UniProt P08912).
T2 sequence (P08912 whole entry): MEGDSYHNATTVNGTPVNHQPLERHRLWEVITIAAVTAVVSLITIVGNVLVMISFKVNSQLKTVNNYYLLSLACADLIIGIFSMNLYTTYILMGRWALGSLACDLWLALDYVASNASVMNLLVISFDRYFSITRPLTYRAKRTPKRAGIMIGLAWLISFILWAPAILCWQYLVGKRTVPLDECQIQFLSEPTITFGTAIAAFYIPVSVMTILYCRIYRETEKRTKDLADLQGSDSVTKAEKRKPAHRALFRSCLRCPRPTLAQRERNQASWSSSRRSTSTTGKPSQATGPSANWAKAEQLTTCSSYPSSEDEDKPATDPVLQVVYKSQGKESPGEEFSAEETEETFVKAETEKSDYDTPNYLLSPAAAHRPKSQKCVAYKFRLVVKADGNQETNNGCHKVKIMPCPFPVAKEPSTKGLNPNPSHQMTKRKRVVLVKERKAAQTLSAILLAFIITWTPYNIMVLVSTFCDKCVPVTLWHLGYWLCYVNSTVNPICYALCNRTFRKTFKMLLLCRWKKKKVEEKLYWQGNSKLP
In words: Positive allosteric modulation of human muscarinic acetylcholine receptor M5 expressed in CHO cells assessed as increase in acetylcholine-induced calcium mobilization up to 10 uM preincubated for 10 mins followed by acetylcholine addition by Fluo-8-AM dye based FLIPR assay. Type of data set: cell-based. The method, boiled down:
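Recombinant functional human M2–M5 assays, each run in agonist and PAM modes at concentrations up to 10 μM.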

Sequence of Dual 3',5'-cyclic-AMP and -GMP phosphodiesterase 11A (Q9HCR9 whole entry): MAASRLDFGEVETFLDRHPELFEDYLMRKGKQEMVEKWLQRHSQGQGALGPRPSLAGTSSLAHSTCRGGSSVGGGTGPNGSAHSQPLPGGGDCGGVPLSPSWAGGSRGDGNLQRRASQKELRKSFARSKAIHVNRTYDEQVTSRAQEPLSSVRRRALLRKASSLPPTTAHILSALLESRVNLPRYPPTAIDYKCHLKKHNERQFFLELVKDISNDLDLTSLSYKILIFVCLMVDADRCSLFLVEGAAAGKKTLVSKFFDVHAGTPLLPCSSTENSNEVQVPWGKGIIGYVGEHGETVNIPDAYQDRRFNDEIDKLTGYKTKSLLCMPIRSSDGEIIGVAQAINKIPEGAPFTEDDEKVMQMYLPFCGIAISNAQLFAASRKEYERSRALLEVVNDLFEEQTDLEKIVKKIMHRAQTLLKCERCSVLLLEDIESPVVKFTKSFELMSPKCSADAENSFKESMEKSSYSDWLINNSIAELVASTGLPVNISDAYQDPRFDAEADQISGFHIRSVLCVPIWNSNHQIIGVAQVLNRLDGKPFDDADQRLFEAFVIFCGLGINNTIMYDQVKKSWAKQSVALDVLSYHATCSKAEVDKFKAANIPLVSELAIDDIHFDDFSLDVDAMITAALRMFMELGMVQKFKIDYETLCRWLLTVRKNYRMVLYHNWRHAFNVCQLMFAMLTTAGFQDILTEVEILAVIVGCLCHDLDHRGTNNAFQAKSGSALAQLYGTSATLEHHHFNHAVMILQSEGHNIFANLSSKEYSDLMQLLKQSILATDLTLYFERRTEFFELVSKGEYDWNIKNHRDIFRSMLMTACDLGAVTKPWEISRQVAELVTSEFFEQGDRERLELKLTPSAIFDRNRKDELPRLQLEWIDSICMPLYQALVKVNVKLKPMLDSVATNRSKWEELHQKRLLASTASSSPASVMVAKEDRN

In the case of `Cc1cc2c(cc1Cc1ccc(-c3cocn3)cc1)C(=O)N([C@H]1CCOC[C@@H]1O)C2`, the “Cp(f)” value in the data set with Plasma [1] is listed as 17 nM; in the data set on Plasma [10] it was 130 nM. The KA in data set [2] amounted to 60 µM. Further, the pIC50 (usually the negative decadic logarithm of the IC50, by convention in mol/L) in [3] is 5.30. Moreover, the Activity result in the data set with Canis familiaris [4] is “Toxic”; with Canis familiaris [7] it was “Toxic”; in [12], “Not Active”. In [5], the CLint scaled was under 8 mL/min/kg. Moreover, the entries for the “Drug uptake(free)” value with Brain and with Mus musculus were 3.8 nM and 22 nM, respectively. Further, the selectivity ratio in data set [6] amounted to 15. Further, the Kp came to 0.7 in data set [8] and 0.2 in [11]. Also, the fCmax in the data set with Rattus norvegicus stood at 1507 nM. Further, the Ratio in [9] is reported as 70.
